# Laboratory results: ChEMBL document CHEMBL4321819, “Simple Structural Modifications Converting a Bona fide MDM2 PROTAC Degrader into a Molecular Glue Molecule: A Cautionary Tale in the Design of PROTAC Degraders” (J Med Chem, 2019)
# Active and inactive are the calls of the source. The rule behind the calls is not given here.
# Assays:
# [1] = biological target: T1, Protein cereblon/Eukaryotic peptide chain release factor GTP-binding subunit ERF3A/DNA damage-binding protein 1/Cullin-4A (Homo sapiens) (UniProt Q96SW2+Q16531+Q13619+P15170); assay: Protac activity at GSPT1/CUL4/DDB1/CRBN in human RS4:11 cells expressing wild type p53 assessed as decrease in GSPT1 protein level at 1 to 3 uM after 24 hrs by Western blot analysis; format: cell-based
# T1 sequence (P15170 whole entry, looked up): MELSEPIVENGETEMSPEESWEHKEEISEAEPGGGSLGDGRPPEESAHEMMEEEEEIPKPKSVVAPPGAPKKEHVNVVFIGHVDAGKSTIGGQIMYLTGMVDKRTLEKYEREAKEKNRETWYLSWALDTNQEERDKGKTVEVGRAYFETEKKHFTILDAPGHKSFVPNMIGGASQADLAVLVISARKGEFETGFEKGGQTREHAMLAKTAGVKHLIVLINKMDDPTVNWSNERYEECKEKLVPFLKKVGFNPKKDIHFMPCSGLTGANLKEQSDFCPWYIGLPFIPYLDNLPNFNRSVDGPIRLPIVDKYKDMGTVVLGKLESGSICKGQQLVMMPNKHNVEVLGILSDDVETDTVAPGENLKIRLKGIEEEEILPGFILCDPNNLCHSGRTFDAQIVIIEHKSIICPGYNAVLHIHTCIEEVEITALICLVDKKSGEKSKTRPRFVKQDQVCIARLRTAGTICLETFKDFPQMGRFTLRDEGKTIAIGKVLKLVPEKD
# T1 sequence (Q13619 whole entry, looked up): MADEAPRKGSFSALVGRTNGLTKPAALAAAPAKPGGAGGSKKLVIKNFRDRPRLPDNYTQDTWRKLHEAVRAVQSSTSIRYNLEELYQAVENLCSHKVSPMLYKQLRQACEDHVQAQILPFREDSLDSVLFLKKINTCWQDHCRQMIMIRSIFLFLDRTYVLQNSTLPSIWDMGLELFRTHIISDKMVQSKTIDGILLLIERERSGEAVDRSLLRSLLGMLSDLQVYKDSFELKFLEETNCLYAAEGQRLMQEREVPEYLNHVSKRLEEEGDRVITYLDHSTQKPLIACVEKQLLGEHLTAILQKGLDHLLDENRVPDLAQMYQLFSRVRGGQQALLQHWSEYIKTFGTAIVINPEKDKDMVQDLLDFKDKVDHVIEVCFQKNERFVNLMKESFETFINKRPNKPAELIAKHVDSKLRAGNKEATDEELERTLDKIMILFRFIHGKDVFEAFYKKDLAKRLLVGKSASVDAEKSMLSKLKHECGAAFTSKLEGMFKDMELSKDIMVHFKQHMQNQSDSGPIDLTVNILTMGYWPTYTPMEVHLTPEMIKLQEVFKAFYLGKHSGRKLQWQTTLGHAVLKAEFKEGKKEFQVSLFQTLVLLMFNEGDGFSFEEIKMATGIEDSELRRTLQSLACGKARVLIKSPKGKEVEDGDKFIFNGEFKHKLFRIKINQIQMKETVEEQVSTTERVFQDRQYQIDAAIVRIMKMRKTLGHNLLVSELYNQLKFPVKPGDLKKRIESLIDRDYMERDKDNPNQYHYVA
# T1 sequence (Q16531 whole entry, looked up): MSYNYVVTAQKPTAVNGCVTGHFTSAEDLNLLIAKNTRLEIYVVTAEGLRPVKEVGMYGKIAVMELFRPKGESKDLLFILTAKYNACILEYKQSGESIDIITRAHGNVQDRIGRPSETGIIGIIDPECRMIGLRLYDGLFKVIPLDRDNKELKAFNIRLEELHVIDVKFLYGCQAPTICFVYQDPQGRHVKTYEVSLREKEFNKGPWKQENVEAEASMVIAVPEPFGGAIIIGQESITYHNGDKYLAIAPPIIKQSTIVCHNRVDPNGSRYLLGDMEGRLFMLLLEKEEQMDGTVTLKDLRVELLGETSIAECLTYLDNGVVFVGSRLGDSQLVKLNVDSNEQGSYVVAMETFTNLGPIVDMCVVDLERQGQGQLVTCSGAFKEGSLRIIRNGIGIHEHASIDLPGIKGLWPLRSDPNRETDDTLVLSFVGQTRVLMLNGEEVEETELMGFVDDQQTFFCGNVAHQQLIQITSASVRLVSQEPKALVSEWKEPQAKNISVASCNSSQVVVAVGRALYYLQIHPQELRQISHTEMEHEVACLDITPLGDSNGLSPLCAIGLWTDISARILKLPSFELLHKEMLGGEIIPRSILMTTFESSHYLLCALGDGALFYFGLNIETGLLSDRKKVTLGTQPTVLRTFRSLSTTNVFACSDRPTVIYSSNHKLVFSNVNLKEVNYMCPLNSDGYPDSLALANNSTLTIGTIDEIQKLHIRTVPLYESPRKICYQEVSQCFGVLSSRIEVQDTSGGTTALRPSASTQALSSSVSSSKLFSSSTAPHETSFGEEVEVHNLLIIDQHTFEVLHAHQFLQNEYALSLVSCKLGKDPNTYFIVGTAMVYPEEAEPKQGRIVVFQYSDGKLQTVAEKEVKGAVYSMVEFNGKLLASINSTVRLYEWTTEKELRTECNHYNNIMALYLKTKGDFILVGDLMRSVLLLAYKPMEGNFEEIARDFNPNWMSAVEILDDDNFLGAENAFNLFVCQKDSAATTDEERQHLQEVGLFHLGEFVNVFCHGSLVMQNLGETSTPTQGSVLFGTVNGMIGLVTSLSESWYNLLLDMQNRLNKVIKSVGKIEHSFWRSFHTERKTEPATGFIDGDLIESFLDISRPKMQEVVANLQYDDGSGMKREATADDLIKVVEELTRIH
# T1 sequence (Q96SW2 whole entry, looked up): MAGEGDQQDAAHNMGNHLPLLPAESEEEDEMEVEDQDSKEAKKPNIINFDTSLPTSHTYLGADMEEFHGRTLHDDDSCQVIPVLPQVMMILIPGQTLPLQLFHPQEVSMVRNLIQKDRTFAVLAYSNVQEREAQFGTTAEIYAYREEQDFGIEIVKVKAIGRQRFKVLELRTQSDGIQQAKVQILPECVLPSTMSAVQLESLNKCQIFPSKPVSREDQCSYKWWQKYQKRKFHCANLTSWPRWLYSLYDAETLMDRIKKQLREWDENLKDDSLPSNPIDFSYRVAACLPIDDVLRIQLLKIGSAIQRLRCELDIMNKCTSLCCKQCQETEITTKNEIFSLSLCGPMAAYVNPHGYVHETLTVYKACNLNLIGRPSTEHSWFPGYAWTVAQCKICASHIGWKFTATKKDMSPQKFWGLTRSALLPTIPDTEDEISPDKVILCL
# Method in brief: (§1)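 RS4;11 (wild-type p53) or RS4;11/IRMI-2 (MDM2 inhibitor-resistant derivative, mutant p53) cells kept in RPMI 1640 with 10% FBS at 37 °C, 5% CO₂. 2×10^6 cells/well treated at the indicated concentrations and times, then lysed in ice-cold lysis buffer with protease inhibitor. GSPT1 detected by Western blot with a specific antibody.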
# RS4-11 [2] = assay: Antiproliferative activity against human RS4:11 cells expressing wild type p53 assessed as cell growth inhibition after 4 days by WST-8 assay; format: functional, cell-based; settings: RS4-11, 96 h
# Method in brief: (§2)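 Leukemia cells seeded at 10000–20000 cells/well, breast cancer lines at 5000–10000 cells/well. Serially diluted compound added, then 4 days at 37 °C, 5% CO2. Growth read with WST-8 reagent after at least 1 h, absorbance at 450 nm. RS4;11, MOLM-13 and breast lines were grown in RPMI 1640; MV-4-11 and HL-60 in IMDM; all with 10% FBS. Mean ± SE, at least three independent experiments.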
# [3] = (§3) Antiproliferative activity against human RS4:11/IRMI-2 cells harboring p53 hotspot mutation Y236H/R249G assessed as cell growth inhibition after 4 days by WST-8 assay; format: functional, cell-based; settings: RS4-11, 96 h; method in brief: as §2
# [4] = biological target: T1, Protein cereblon/Eukaryotic peptide chain release factor GTP-binding subunit ERF3A/DNA damage-binding protein 1/Cullin-4A (Homo sapiens); assay: Protac activity at GSPT1/CUL4/DDB1/CRBN in human RS4:11/IRMI-2 cells harboring p53 hotspot mutation Y236H/R249G assessed as decrease in GSPT1 protein level at 1 to 3 uM after 24 hrs by Western blot analysis; format: cell-based; method in brief: as §1
# [5] = biological target: Eukaryotic peptide chain release factor GTP-binding subunit ERF3A (Homo sapiens, UniProt P15170); assay: Induction of GSPT1 degradation in human RS4:11 cells measured after 24 hrs by Western blot analysis; format: cell-based
# Chain of Eukaryotic peptide chain release factor GTP-binding subunit ERF3A (P15170 whole entry): as the sequence (P15170 whole entry, looked up) above
# [6] = biological target: T1, Protein cereblon/Eukaryotic peptide chain release factor GTP-binding subunit ERF3A/DNA damage-binding protein 1/Cullin-4A (Homo sapiens); assay: Protac activity at GSPT1/CUL4/DDB1/CRBN in human RS4:11/IRMI-2 cells harboring p53 hotspot mutation Y236H/R249G assessed as decrease in GSPT1 protein level after 2 hrs by Western blot analysis; format: cell-based; method in brief: as §1
# [7] = biological target: T1, Protein cereblon/Eukaryotic peptide chain release factor GTP-binding subunit ERF3A/DNA damage-binding protein 1/Cullin-4A (Homo sapiens); assay: Protac activity at GSPT1/CUL4/DDB1/CRBN in human RS4:11 cells expressing wild type p53 assessed as decrease in GSPT1 protein level after 2 hrs by Western blot analysis; format: cell-based; method in brief: as §1
# [8] = biological target: T2, E3 ubiquitin-protein ligase Mdm2 (Homo sapiens, UniProt Q00987); assay: Displacement of PMDM6-F fluorescent probe from human recombinant His-tagged MDM2 (1 to 118 residues) after 15 mins by fluorescence polarization assay
# Method in brief: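 Recombinant human His-tagged MDM2 (residues 1–118) with a FAM-labelled p53-based peptide as fluorescent probe; competitive fluorescence-polarization binding. Mean ± standard error from at least three independent experiments.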
# Target sequence in this assay (Q00987 whole entry, the tested form may be a part): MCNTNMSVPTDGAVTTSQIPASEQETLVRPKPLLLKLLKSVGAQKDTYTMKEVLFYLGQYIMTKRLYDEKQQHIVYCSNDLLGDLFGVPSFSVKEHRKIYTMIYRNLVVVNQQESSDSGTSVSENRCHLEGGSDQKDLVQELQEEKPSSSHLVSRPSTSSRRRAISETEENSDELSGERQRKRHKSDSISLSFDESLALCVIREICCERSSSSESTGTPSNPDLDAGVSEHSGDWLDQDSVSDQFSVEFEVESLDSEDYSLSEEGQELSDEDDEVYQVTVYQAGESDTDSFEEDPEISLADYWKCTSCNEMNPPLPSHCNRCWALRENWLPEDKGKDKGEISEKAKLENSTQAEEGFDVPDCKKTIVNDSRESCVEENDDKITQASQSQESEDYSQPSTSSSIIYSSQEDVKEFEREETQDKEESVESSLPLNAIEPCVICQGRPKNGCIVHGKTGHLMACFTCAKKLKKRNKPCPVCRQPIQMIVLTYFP
# RS4-11 [9] = assay: Antiproliferative activity against human RS4:11 cells expressing wild type p53 assessed as MDM2-independent cell growth inhibition after 4 days by WST-8 assay; format: functional, cell-based; settings: RS4-11, 96 h; method in brief: as §2
# [10] = Antiproliferative activity against human RS4:11/IRMI-2 cells harboring p53 hotspot mutation Y236H/R249G assessed as MDM2-independent cell growth inhibition after 4 days by WST-8 assay; format: functional, cell-based; settings: RS4-11, 96 h; method in brief: as §2
# MDA-MB-231 [11] = assay: Antiproliferative activity against human MDA-MB-231 cells assessed as cell growth inhibition after 4 days in presence of control siRNA for 3 days followed by compound treatment by WST-8 assay; format: functional, cell-based
# MDA-MB-231 [12] = assay: Antiproliferative activity against human MDA-MB-231 cells transfected with CRBN siRNA LQ-021086-11-0002 assessed as cell growth inhibition after 4 days by WST-8 assay; format: functional, cell-based; settings: MDA-MB-231, 96 h
# Method in brief: (§4)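 MDA-MB-231 or MDA-MB-468 cells transfected for 2 days using Lipofectamine RNAiMAX with MDM2 siRNA, one of two CRBN siRNAs, or non-targeting control siRNA. Compound then added and growth read by WST-8 at 450 nm.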
# RS4-11 [13] = assay: Antiproliferative activity against human RS4:11 cells expressing wild type p53 assessed as cell growth inhibition without interaction with cereblon after 4 days by WST-8 assay; format: functional, cell-based; settings: RS4-11, 96 h; method in brief: as §2
# MDA-MB-231 [14] = assay: Antiproliferative activity against human MDA-MB-231 cells transfected with CRBN siRNA LQ-021086-10-0002 assessed as cell growth inhibition after 4 days by WST-8 assay; format: functional, cell-based; settings: MDA-MB-231, 72 h, in the assay text read “after 3 days” for “after 4 days”; method in brief: as §4
# MDA-MB-231 [15] = assay: Antiproliferative activity against human MDA-MB-231 cells transfected with MDM2 siRNA assessed as cell growth inhibition after 4 days by WST-8 assay; format: functional, cell-based; settings: MDA-MB-231, 96 h; method in brief: as §4
# MDA-MB-468 [16] = assay: Antiproliferative activity against human MDA-MB-468 cells transfected with CRBN siRNA LQ-021086-11-0002 assessed as cell growth inhibition after 4 days by WST-8 assay; format: functional, cell-based; settings: MDA-MB-468, 96 h; method in brief: as §4
# MDA-MB-231 [17] = assay: Antiproliferative activity against human MDA-MB-231 cells assessed as cell growth inhibition after 4 days in presence of control siRNA for 2 days followed by compound treatment by WST-8 assay; format: functional, cell-based; method in brief: as §4
# [18] = Antiproliferative activity against human RS4:11/IRMI-2 cells harboring p53 hotspot mutation Y236H/R249G assessed as cell growth inhibition without interaction with cereblon after 4 days by WST-8 assay; format: functional, cell-based; settings: RS4-11, 96 h; method in brief: as §2
# MOLM-13 = assay: Antiproliferative activity against human MOLM13 cells expressing wild type p53 assessed as cell growth inhibition after 4 days by WST-8 assay; format: functional, cell-based; settings: MOLM-13, 96 h; method in brief: as §2
# MDA-MB-468 [19] = assay: Antiproliferative activity against human MDA-MB-468 cells harboring mutant p53 assessed as cell growth inhibition after 4 days by WST-8 assay; format: functional, cell-based; method in brief: as §2
# HL-60 = assay: Antiproliferative activity against human HL60 cells with lack of p53 assessed as cell growth inhibition after 4 days by WST-8 assay; format: functional, cell-based; method in brief: as §2
# [20] = biological target: T2, E3 ubiquitin-protein ligase Mdm2; assay: Induction of MDM2 degradation in human RS4:11 cells assessed as upregulation of MDM2 at 1000 to 3000 nM after 1 hr by Western blot analysis; format: cell-based
# Method in brief: (§5)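 Western blots of MDM2 and p53 protein were run on RS4;11 cells (wild-type p53) in RPMI 1640 with 10% FBS. 2×10^6 cells/well were treated at the indicated concentrations for 1 h or 2 h. Lysis was in ice-cold buffer with protease inhibitor, followed by probing with specific antibodies.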
# Target sequence in this assay (Q00987 whole entry, looked up, the tested form may be a part): as the sequence (Q00987 whole entry, the tested form may be a part) above
# MV4-11 = assay: Antiproliferative activity against human MV4-11 cells expressing wild type p53 assessed as cell growth inhibition after 4 days by WST-8 assay; format: functional, cell-based; settings: MV4-11, 96 h; method in brief: as §2
# [21] = biological target: T2, E3 ubiquitin-protein ligase Mdm2; assay: Induction of MDM2 degradation in human RS4:11 cells assessed as upregulation of p53 at 1000 to 3000 nM after 1 hr by Western blot analysis; format: cell-based; method in brief: as §5
# Target sequence in this assay (Q00987 whole entry, looked up, the tested form may be a part): as the sequence (Q00987 whole entry, the tested form may be a part) above
# MDA-MB-231 [22] = assay: Antiproliferative activity against human MDA-MB-231 cells harboring mutant p53 assessed as cell growth inhibition without interaction with cereblon after 4 days by WST-8 assay; format: functional, cell-based; settings: MDA-MB-231, 96 h
# MDA-MB-468 [23] = assay: Antiproliferative activity against human MDA-MB-468 cells assessed as cell growth inhibition after 4 days in presence of control siRNA for 3 days followed by compound treatment by WST-8 assay; format: functional, cell-based
# Homo sapiens = organism: Homo sapiens; assay: as §3; format: functional, cell-based; method in brief: as §2
# MDA-MB-468 [24] = assay: Antiproliferative activity against human MDA-MB-468 cells transfected with CRBN siRNA LQ-021086-10-0002 assessed as cell growth inhibition after 4 days by WST-8 assay; format: functional, cell-based; settings: MDA-MB-468, 96 h; method in brief: as §4
# MDA-MB-468 [25] = assay: Antiproliferative activity against human MDA-MB-468 cells transfected with MDM2 siRNA assessed as cell growth inhibition after 4 days by WST-8 assay; format: functional, cell-based; settings: MDA-MB-468, 96 h; method in brief: as §4
# MDA-MB-468 [26] = assay: Antiproliferative activity against human MDA-MB-468 cells assessed as cell growth inhibition after 4 days in presence of control siRNA for 2 days followed by compound treatment by WST-8 assay; format: functional, cell-based; method in brief: as §4
# MDA-MB-468 [27] = assay: Antiproliferative activity against human MDA-MB-468 cells harboring mutant p53 assessed as cell growth inhibition without interaction with cereblon after 4 days by WST-8 assay; format: functional, cell-based; settings: MDA-MB-468, 96 h
# MDA-MB-231 [28] = assay: Antiproliferative activity against human MDA-MB-231 cells harboring mutant p53 assessed as cell growth inhibition after 4 days by WST-8 assay; format: functional, cell-based; method in brief: as §2
structure (smiles),measurement,setting,value
O=C1CCC(N2Cc3c(CCCNC(=O)[C@@H]4NC5(CCCCC5)[C@@]5(C(=O)Nc6cc(Cl)ccc65)[C@H]4c4cccc(Cl)c4F)cccc3C2=O)C(=O)N1 (stereo partly specified),Activity,[1],Active
same,IC50,RS4-11 [2],130 nM
same,IC50,[3],180 nM
same,Activity,[4],Active
same,DC50,[5],120 nM
O=C1CCC(N2Cc3c(CCCOCCNC(=O)[C@@H]4NC5(CCCCC5)[C@@]5(C(=O)Nc6cc(Cl)ccc65)[C@H]4c4cccc(Cl)c4F)cccc3C2=O)C(=O)N1 (stereo partly specified),IC50,RS4-11 [2],3.6 nM
same,IC50,[3],3.5 nM
same,Activity,[6],Active
same,Activity,[7],Active
same,DC50,[5],1.8 nM
O=C1CCC(N2Cc3c(CCCCCNC(=O)[C@@H]4NC5(CCCCC5)[C@@]5(C(=O)Nc6ccccc65)[C@H]4c4ccccc4F)cccc3C2=O)C(=O)N1 (stereo partly specified),IC50,[8],> 20000 nM
same,IC50,RS4-11 [9],4.1 nM
same,IC50,[10],3.7 nM
O=C1CCC(N2Cc3c(CCCCNC(=O)[C@@H]4NC5(CCCCC5)[C@@]5(C(=O)Nc6cc(Cl)ccc65)[C@H]4c4cccc(Cl)c4F)cccc3C2=O)C(=O)N1 (stereo partly specified),IC50,RS4-11 [2],2.5 nM
same,IC50,[3],2.6 nM
same,Activity,[6],Active
same,Activity,[7],Active
same,DC50,[5],1.1 nM
O=C1CCC(N2Cc3c(CCCOCCOCCNC(=O)[C@@H]4NC5(CCCCC5)[C@@]5(C(=O)Nc6cc(Cl)ccc65)[C@H]4c4cccc(Cl)c4F)cccc3C2=O)C(=O)N1 (stereo partly specified),IC50,RS4-11 [2],4.9 nM
same,IC50,[3],4.9 nM
same,Activity,[6],Active
same,Activity,[7],Active
same,DC50,[5],1.2 nM
CNC(=O)[C@@H]1NC2(CCCCC2)[C@@]2(C(=O)Nc3cc(Cl)ccc32)[C@H]1c1cccc(Cl)c1F,IC50,[8],48.1 nM
same,IC50,MDA-MB-231 [11],> 3000 nM
same,IC50,MDA-MB-231 [12],> 3000 nM
same,IC50,RS4-11 [13],1110 nM
same,IC50,MDA-MB-231 [14],> 3000 nM
same,IC50,MDA-MB-231 [15],> 10 µM
same,IC50,MDA-MB-468 [16],> 3000 nM
same,IC50,MDA-MB-231 [17],> 10 µM
same,IC50,[18],9.58 µM
same,IC50,MOLM-13,1240 nM
same,growth inhibition (GI),MDA-MB-468 [19],inactive
same,growth inhibition (GI),HL-60,inactive
same,Activity,[20],inactive
same,IC50,RS4-11 [2],669 nM
same,IC50,MV4-11,898 nM
same,Activity,[21],Active
same,IC50,MDA-MB-231 [22],> 10 µM
same,IC50,MDA-MB-468 [23],> 3000 nM
same,growth inhibition (GI),Homo sapiens,inactive
same,IC50,MDA-MB-468 [24],> 3000 nM
same,Activity,[6],inactive
same,Activity,[7],inactive
same,IC50,RS4-11 [9],1490 nM
same,IC50,MDA-MB-468 [25],> 10 µM
same,IC50,MDA-MB-468 [26],> 10 µM
same,IC50,MDA-MB-468 [27],> 10 µM
same,IC50,[10],> 10000 nM
same,growth inhibition (GI),MDA-MB-231 [28],inactive
